# SR-BI uptake up – enhances SR-BI lipid uptake from DiI-HDL; AID 504775; activation, % at 12.5 µM; hit rate 0.096% among 320,000; CHO ldlA[mSR-BI] cells, DiI-HDL uptake fluorescence, 3 h; 100 = double the neutral-control signal;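 active = mean replicate activation of at least 60% and every replicate at or above 60%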;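 note: 0% = median plate neutral-control signal and 100% = twice that signal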
#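 Material – SR-BI-overexpressing, LDLR-lacking CHO cells · Medium – BSA-supplemented, HEPES-buffered Ham's F12, pH 7.4 · Doses – single concentration · Times – compound with DiI-HDL co-incubation, 3 h at 37 °C · Measured by – bottom-read fluorescence, 550/595 nm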
# m5-HT2A agonist – agonists of mouse serotonin 5-HT2A receptor (HTR2A). P35363. AID 624169. hit rate 0.66% among 360,000. activation, % at 7.6 µM. CHO-K1 mHTR2A beta-arrestin complementation, luminescence; percent of 30 µM serotonin response;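 active = activation above a run cutoff, the mean activation of all tested compounds plus 3 SD, cut at about 14% in these data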;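 note: 0% = plate median of compound wells and 100% = 30 µM serotonin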
# Ins promoter up – MIN6 insulin promoter up-regulation | MIN6 insulin promoter-GFP reporter, high-content imaging; hits give high values | z-score at 5 µM | hit rate 0.3% among 190,000 | AID 1625;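 active = z-score above 3 at 5 µM with at least 500 cells counted in the well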
# Calb FLC – affects C. albicans growth with fluconazole; C. albicans CaCi-2 + fluconazole, Alamar Blue growth, 48 h; growth inhibition, % (no concentration beside the values); hit rate 0.57% among 300,000;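 active = growth inhibition above about 58% in most replicates, limit read from the data, passing the limit was not always enough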;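 note: all wells also contain fluconazole at 8 µg/ml as a sub-toxic cotreatment; 0% = median of DMSO wells and 100% = median of geldanamycin control wells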
# SR-BI DiI inh – inhibitors of mouse SR-BI mediated HDL lipid uptake. hit rate 0.96% among 320,000. ldlA[mSR-BI] CHO cells, DiI-HDL uptake fluorescence, 3 h. Q61009. inhibition, % at 12.5 µM;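 active = mean replicate inhibition of at least 70% and a set share of replicates each scoring 70 or more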;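 note: 0% = median of neutral control wells and 100% = median of positive control wells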
# Target sequence (Q61009 whole entry, looked up): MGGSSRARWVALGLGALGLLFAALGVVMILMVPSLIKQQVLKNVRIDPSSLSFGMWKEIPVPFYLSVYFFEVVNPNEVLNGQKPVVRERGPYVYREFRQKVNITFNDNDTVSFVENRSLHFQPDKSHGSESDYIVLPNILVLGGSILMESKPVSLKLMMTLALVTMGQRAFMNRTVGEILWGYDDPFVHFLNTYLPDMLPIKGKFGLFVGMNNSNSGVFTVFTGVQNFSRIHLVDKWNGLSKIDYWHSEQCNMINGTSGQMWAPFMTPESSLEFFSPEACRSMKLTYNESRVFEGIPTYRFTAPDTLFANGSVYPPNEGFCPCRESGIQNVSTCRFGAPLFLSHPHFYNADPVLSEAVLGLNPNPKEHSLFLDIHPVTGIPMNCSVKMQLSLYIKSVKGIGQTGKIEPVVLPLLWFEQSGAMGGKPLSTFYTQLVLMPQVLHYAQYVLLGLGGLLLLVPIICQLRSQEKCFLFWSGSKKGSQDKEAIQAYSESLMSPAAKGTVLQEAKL
# beta cell repl – induces beta-cell replication in MIN6 cells. MIN6 cells proliferation, ATPlite luminescence, 48 h; cells starved in 0.2% serum; 100% = growth in 10% serum. proliferation, % at 10 µM. hit rate 0.29% among 330,000. AID 2380;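 active = compounds whose signal lies at least 3.5 SD above the mean of all wells on their plate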;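 note: 0% = DMSO-treated cells in low-serum medium and 100% = 10% serum control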
# MOR ag counter – counter-screen for mouse HTR2A agonists: human mu opioid receptor agonists; shares compounds with m5-HT2A agonist; U2OS OPRM1 beta-arrestin PathHunter, luminescence; DMSO 0%, DAMGO 9.3 µM 100%; activation, % at 9.3 µM; hit rate 5.3% among 2,300;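 active = mean activation above the mean of DMSO-only wells plus 3 SD, cut at about 0.5% in these data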
# m5-HT2A ag conf – mouse HTR2A agonism confirmed | shares compounds with m5-HT2A agonist | CHO-K1 PathHunter beta-arrestin recruitment, luminescence; DMSO 0%, 30 µM serotonin 100% | activation, % at 7.6 µM | hit rate 19% among 2,300;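 active = mean activation across triplicates above the hit threshold derived in the original primary screen, cut at about 15% in these data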
# * hit, by the source's call; ? = inconclusive; nt = no result given. A selection: hits, their analogues and other compounds. The true share with any hit is near 2.4%.
SMILES,SR-BI uptake up,m5-HT2A agonist,Ins promoter up,Calb FLC,SR-BI DiI inh,beta cell repl,MOR ag counter,m5-HT2A ag conf
Cc1c(C(=O)Nc2ccc(-c3nnc4n3CCCCC4)cc2)oc2ccc(Br)cc12,-19,18*,-0.31,0,19,-3,0,2
OCC[C@@H]1C[C@H](O)[C@@H](O)[C@@]2(OCCCc3cc(C(F)(F)F)ccc32)O1,nt,15*,nt,nt,nt,nt,0,7
CCOc1ccc(CCNC(=O)c2nnn(CC(=O)Nc3ccc(C)cc3)c2N)cc1OCC,-40,2,nt,0,40,5,nt,nt
C=CCN1CCc2nc(N)sc2CC1,4,50*,nt,nt,-4,nt,-1,151*
Cc1ccc(-c2ccc(/C=C3\SC(N4CCOCC4)=NC3=O)o2)cc1,-23,15*,-0.35,-4,23,-4,0,39*
O=C(CSc1nc2c(cnn2-c2ccc(F)cc2)c(=O)[nH]1)N1CCCCC1,nt,15*,-1,23,nt,-4,-1,-3
CCn1ccc(C(=O)Nc2ccc3c(c2)CCC3)n1,10,-2,nt,9,-10,-4,nt,nt
O=C(CSc1ccc2nnc(-c3ccncc3)n2n1)Nc1ccc2c(c1)OCO2,0,35*,-0.48,4,-1,-4,0,0
CCOC(=O)c1ccc(NC(=O)CCc2nnc3ccc(N4CCCC4)nn23)cc1,-27,24*,nt,17,27,-3,-1,-3
COc1ccccc1NC(=O)CN1CCN(c2ccccc2F)CC1,-18,4,-0.17,-2,18,2,nt,nt
O=[N+]([O-])c1ccc(O)c(C=Nc2cccc3ccccc23)c1,19,-6,nt,10,-19,-4,nt,nt
O=C(COc1ccccc1/C=C1\SC(=S)NC1=O)Nc1ccc(F)cc1,14,3,nt,nt,-14,-6,nt,nt
O=c1c2sc3nc(N4CCOCC4)c4c(c3c2ncn1C(c1ccccc1)c1ccccc1)CCCC4,8,3,nt,nt,-8,nt,nt,nt
Cc1csc(N=Cc2ccc([N+](=O)[O-])o2)n1,nt,-2,nt,nt,nt,nt,nt,nt
Cc1ccc2c(c1)CCCN2S(=O)(=O)c1cccc(C(=O)Nc2ccccc2C(=O)O)c1,-23,15*,nt,26,23,-4,-1,13
CC(C)(C)C(=O)c1c(N)[nH]c(C(=O)c2ccccc2)c1-c1ccc(Cl)cc1Cl,nt,16*,nt,nt,nt,nt,0,-1
O=C(C1CC1)N1CCN(c2nc3ccccc3s2)CC1,1,0,-0.22,-2,-1,-2,nt,nt
COCCNCC(=O)N1CCCCCC1,16,17*,0.21,-11,-16,3,-1,-2
CN(C)Cc1c(C(C)(C)O)[nH]c2ccc(C(F)(F)F)cc12,27,23*,nt,nt,-27,0,-1,20*
O=C(Cc1ccccc1)NNC1CC(=O)N(c2ccc(Oc3ccccc3)cc2)C1=O (stereo not given),-8,17*,-0.17,6,8,-1,-1,-2
COc1ccc(C(C(=O)NCc2ccccc2)n2c(=O)c(-c3ccco3)nc3ccccc32)cc1 (stereo not given),nt,2,nt,nt,nt,nt,nt,nt
O=C(Cc1cccc2ccccc12)NCCc1ccccc1,11,3,nt,1,-11,-2,nt,nt
O=C(Nc1ccc(NC(=O)c2cccs2)cc1)c1cccs1,7,7,nt,?,-7,-1,nt,nt
CCC1(CC)C(=O)NC(=S)N=C1N,7,21*,nt,nt,-7,nt,0,1
CSc1ncccc1C(=O)OCC(=O)c1[nH]c(C)c(C(C)=O)c1C,-45,4,nt,nt,45,-2,nt,nt
SMILES,SR-BI uptake up,m5-HT2A agonist,Ins promoter up,Calb FLC,SR-BI DiI inh,beta cell repl,MOR ag counter,m5-HT2A ag conf
CCN1C(=O)[C@H]2[C@@H](c3ccc(C)cc3)N[C@]3(CCCN(Cc4cccn4C)C3=O)[C@H]2C1=O,nt,21*,nt,nt,nt,nt,-1,-2
CC(C)(C)NC(=O)C(c1cc2ccccc2o1)n1c(=O)c(-c2ccco2)nc2ccccc21 (stereo not given),nt,16*,nt,nt,nt,nt,-1,-4
O=C(NNC(=O)c1ccccc1OCc1ccccc1)c1ccccc1F,-10,-3,nt,nt,10,3,nt,nt
Nc1c(Cl)ncnc1N1CCCC1,22,15*,-3.3,-7,-22,-2,0,-3
O=C(NNC(=O)c1cc2ccccc2cc1O)Nc1ccc(Br)cc1,nt,-3,nt,6,8,-2,nt,nt
COC(=O)C(Cc1c[nH]c2ccccc12)NC(C)=O (stereo not given),-8,6,0.3,2,8,-2,nt,nt
CC/C(=N/N=C(/CC)c1ccc(O)cc1)c1ccc(O)cc1,26,-4,nt,-10,-26,-1,nt,nt
COc1ccc(-c2csc(-n3ncc(C(=O)O)c3C(F)(F)F)n2)cc1,8,15*,nt,11,-8,-3,-1,-4
N#Cc1sc2nc3c(c(-c4ccco4)c2c1N)CCCC3,nt,19*,1,1,nt,1,0,2
CCOC(=O)N1CCC(N2CCCC(C(=O)c3ccccc3OC)C2)CC1 (stereo not given),1,27*,-0.26,-19,-1,1,-1,54*
O=C1NC(=O)c2cc3ccccc3cc21,-1,0,nt,nt,1,1,nt,nt
O=C(c1cccnc1)N1CCN(S(=O)(=O)c2ccc(F)cc2)CC1,50,-1,0.53,-12,-50,-1,nt,nt
CCOC(=O)C1=C(N)Oc2cc(O)ccc2C1c1ccccc1 (stereo not given),5,-4,nt,-4,-5,-3,nt,nt
C=C(C)c1cccc(C(C)(C)NC(=O)N2CCC(C)CC2)c1,-7,19*,0.44,20,7,1,0,10
O=C(Nc1ccccc1O)c1c(O)c2c([nH]c1=O)CCCC2,-33,15*,-0.44,21,33,-3,0.8*,5
COc1ccc(-c2nnc(SCc3ccc(C(=O)O)cc3)n2C)cc1OC,15,7,nt,9,-15,-3,nt,nt
Cc1ccccc1NS(=O)(=O)c1ccc(C(=O)N2CCN(S(=O)(=O)c3ccccc3)CC2)cc1,9,15*,nt,nt,-9,-1,0,0
O=C(O)c1ccc2c(c1Nc1ccccc1)C(=O)c1ccccc1C2=O,1,27*,-0.21,-3,-1,-1,0,-6
O=C(CS(=O)(=O)c1ccccc1)N1CCCCCC1,nt,21*,nt,-5,nt,1,0,-1

# High-throughput results (PubChem BioAssay)
